Test [1] is described as follows: Her2 expression decrease, cell viability multiplex – SKBR3 breast tumor cells, AlphaScreen, ATP viability, primary screen (AID 461;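 active = Her2 level under about 52% in both replicate screens, with viability over 70% of control, limit read from the data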;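 for Her2 level: lower value means less Her2 protein in the cells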;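 for viability: percent of carrier control wells set as 100% viability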). The settings on record: SKBR3 Her2 protein level, 18-24 h, measured here: SKBR3 viability, ATP luminescence, at 10 µM.
The target in test [2] is Receptor tyrosine-protein kinase erbB-2 (Homo sapiens) (UniProt P04626). Described as above. As to conditions: 18-24 h, at 10 µM, stronger effect = lower value.
Receptor tyrosine-protein kinase erbB-2 (Homo sapiens), sequence (P04626 whole entry, looked up): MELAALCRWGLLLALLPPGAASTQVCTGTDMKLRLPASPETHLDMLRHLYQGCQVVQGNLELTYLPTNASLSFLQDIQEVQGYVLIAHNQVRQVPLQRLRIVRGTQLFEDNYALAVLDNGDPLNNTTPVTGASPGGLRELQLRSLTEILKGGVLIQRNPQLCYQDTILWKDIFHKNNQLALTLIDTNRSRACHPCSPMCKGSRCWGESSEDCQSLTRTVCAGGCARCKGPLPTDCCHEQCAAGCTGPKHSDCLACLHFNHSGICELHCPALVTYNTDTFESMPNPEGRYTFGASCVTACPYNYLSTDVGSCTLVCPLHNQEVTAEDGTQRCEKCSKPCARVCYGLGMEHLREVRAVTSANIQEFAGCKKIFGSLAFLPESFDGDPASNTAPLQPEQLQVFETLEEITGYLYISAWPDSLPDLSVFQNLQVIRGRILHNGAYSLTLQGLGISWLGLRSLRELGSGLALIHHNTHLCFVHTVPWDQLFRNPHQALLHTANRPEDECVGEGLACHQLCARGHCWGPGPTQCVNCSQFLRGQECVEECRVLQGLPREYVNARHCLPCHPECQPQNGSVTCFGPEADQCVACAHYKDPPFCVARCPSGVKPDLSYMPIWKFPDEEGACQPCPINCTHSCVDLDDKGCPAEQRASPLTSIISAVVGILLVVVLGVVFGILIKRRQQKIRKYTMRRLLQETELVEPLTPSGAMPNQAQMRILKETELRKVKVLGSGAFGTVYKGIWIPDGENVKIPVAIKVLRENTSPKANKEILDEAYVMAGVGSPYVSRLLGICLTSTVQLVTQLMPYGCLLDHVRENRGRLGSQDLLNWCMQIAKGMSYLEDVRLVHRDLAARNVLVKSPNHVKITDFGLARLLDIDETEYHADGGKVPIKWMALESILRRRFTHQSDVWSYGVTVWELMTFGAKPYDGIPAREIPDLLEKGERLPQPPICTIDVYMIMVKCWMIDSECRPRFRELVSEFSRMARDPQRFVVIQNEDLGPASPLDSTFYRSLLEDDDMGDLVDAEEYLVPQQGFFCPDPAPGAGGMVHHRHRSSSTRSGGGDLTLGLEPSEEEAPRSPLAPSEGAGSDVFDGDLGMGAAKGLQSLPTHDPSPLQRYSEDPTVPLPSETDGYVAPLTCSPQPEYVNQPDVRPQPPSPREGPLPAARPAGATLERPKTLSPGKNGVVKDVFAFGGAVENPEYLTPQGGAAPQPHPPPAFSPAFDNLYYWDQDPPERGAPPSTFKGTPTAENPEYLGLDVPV
Test [3] in a line: reduced viability of SK-BR-3 breast cancer cells – cell-based, 24 h, human, pilot screen (AID 572).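 Note: compound exposure lasted between 18 and 24 h rather than exactly 24 h; 100% = carrier-treated control wells.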 As to conditions: SK-BR-3 viability, CellTiter-Glo luminescence, at 10 µM, stronger effect = lower value.
The nature of test [4]: HUVEC growth inhibition – cell-based, human, primary screen (AID 575;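 active = viability at or below 30% in both replicate assays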;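 note: 100% = median of untreated cell wells with 0.1% DMSO on each plate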). The settings on record: HUVEC proliferation, CellTiter-Glo luminescence, 72 h; at 10 µM; stronger effect = lower value. The gist of the method:
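System – primary HUVEC, no more than 12 passages · Medium – Low-serum (2% FBS) EBM, supplemented · Times – 72 h exposure, 37 °C, 5% CO2, 30 min RT equilibration · Measured by – luminescent ATP assay · Read-out – % viability relative to median vehicle-well signal on each plate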

Test [5] in a line: H69AR cell proliferation blockers – human, duplicate replicates, primary screen (AID 580;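 active = viability at or under a set limit in both replicates, limit being median viability minus 3 SD, cut at about 48% in these data, passing the limit was not always enough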;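 note: 100% = mean luminescence of untreated wells and 0% = no signal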). The settings on record: H69AR lung tumor cells viability, ATP luminescence, 72 h; at 10 µM; stronger effect = lower value.
Test [6] in a line: MRP1 drug-resistance reversers in H69AR cells – cell-based, doxorubicin co-treatment, pilot screen (AID 601;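 active = viability loss from added drug above about 55%, and viability with drug at most 40%, in both replicates, limit read from the data, passing the limit was not always enough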). As to conditions: CellTiter-Glo, 72 h, at 10 µM; for differential viability (reversal): stronger effect = higher value.
Test [7] is described as follows: yeast transport mutant growth inhibition pilot in 384-well plates, post-Golgi transport modulator project (AID 636; in the data active = inhibition above about 31%). The settings on record: absorbance 615 nm, about 18 h, stronger effect = higher value.
Test [8] in a line: growth suppression of yeast trafficking mutant, preliminary HTS, modulators of trafficking downstream of Golgi apparatus project, 1536-format plate, OD 615 nm (AID 637; in the data active = inhibition above about 30%). The settings on record: yeast transport mutant growth, absorbance 615 nm, 18 h; stronger effect = higher value.
Setting [9] is: H69AR cells + 2 uM doxorubicin, measured here: viability with 2 uM doxorubicin, stronger effect = lower value.
The mark [10] stands for this setting: H69AR cells, compound alone cytotoxicity.

Active and inactive are the calls of the source.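 Rule for the calls, unless noted: active = viability at or below 10% of carrier control in both of two separate runs; inconclusive = viability at or below 10% in only one of the two runs; inactive = the rest.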

Consider `COC(=O)CCC(=O)Nc1cccc(Cl)c1`, for which the viability is 118% in test [1]; 118% (inactive) in test [3]; 90.1% (inactive) in test [4]; 85.4% (inactive) in test [5]; 91.1% in test [6] (setting [9]); 85.4% in test [6] (setting [10]). For the same molecule, the Her2 level in test [2] is 87% (inactive). Also, in test [6] (H69AR cells + 2 uM doxorubicin), the differential viability (reversal) was -5.69% (inactive). The inhibition in test [7] is -0.65% (inactive); in test [8] it was -2.54% (inactive).
As to `Cc1ccc(-c2nnc3ccc(SCC(=O)NCc4ccco4)nn23)cc1`, the viability is 100% in test [1]; 100% (inactive) in test [3]; 89% (inactive) in test [4]; 93.2% (inactive) in test [5]; 83.9% in test [6] (setting [9]); 93.2% in test [6] (setting [10]). In addition, in test [2], the Her2 level was 87.5% (inactive). The differential viability (reversal) in test [6] (H69AR cells + 2 uM doxorubicin) is 9.33% (inactive). Besides, the inhibition was -5.41% (inactive) in test [7] and -8.33% (inactive) in test [8].
For `Cc1cc(NS(=O)(=O)c2ccccc2)n(-c2ccccc2)n1`, the viability in test [1] is 106%; in test [3], 106% (inactive); in test [4], 85.2% (inactive); in test [5], 96.2% (inactive); in test [6] (setting [9]), 98.6%; in test [6] (setting [10]), 96.2%. The Her2 level in test [2] is 95.5% (inactive). The differential viability (reversal) in test [6] (H69AR cells + 2 uM doxorubicin) was -2.34% (inactive). Further, the inhibition was -4.13% (inactive) in test [7] and 2.1% (inactive) in test [8].
As to `CCOCCCNC(=O)CCNS(=O)(=O)c1ccc(C)cc1`, the viability was 102% in test [1]; 102% (inactive) in test [3]; 89.9% (inactive) in test [4]; 105% (inactive) in test [5]; 96.7% in test [6] (setting [9]); 105% in test [6] (setting [10]). The Her2 level in test [2] was 108% (inactive). The differential viability (reversal) in test [6] (H69AR cells + 2 uM doxorubicin) was 8.21% (inactive). The inhibition was -3.03% (inactive) in test [7] and -5.5% (inactive) in test [8].
Consider `CCCc1nnc(SCC(=O)N2CCOCC2)n1Cc1ccco1`, for which the viability was 126% in test [1]; 126% (inactive) in test [3]; 109% (inactive) in test [4]; 96.9% (inactive) in test [5]; 81.6% in test [6] (setting [9]); 96.9% in test [6] (setting [10]). Moreover, the Her2 level in test [2] was 87.5% (inactive). Further, the differential viability (reversal) in test [6] (H69AR cells + 2 uM doxorubicin) is 15.3% (inactive). Moreover, the inhibition in test [7] was -4.67% (inactive); in test [8], -6.39% (inactive).
For the molecule `Cc1cc(NC(=O)CCCN2C(=O)c3cccnc3C2=O)no1`, the viability was 92% in test [1]; 92% (inactive) in test [3]; 94.3% (inactive) in test [4]; 107% (inactive) in test [5]; 102% in test [6] (setting [9]); 107% in test [6] (setting [10]). Further, the Her2 level in test [2] was 95.5% (inactive). For the same molecule, the differential viability (reversal) in test [6] (H69AR cells + 2 uM doxorubicin) was 5.19% (inactive). The inhibition in test [7] is -2.84% (inactive); in test [8], -1.64% (inactive).
Turning to `O=C(CCCCCN1C(=O)CCC1=O)NCc1ccccc1`, the viability in test [1] is 103%; in test [3], 103% (inactive); in test [4] it was 100% (inactive); in test [5], 98.2% (inactive); in test [6] (setting [9]) it was 84.7%; in test [6] (setting [10]), 98.2%. Also, the Her2 level in test [2] is 73% (inactive). The differential viability (reversal) in test [6] (H69AR cells + 2 uM doxorubicin) was 13.5% (inactive). Also, the inhibition is -7.97% (inactive) in test [7] and 4.13% (inactive) in test [8].
Turning to `Cc1cc2c(cc1C)-c1nnnn1C(C)(C)C2`, the viability was 110% in test [1]; 110% (inactive) in test [3]; 101% (inactive) in test [4]; 91.9% (inactive) in test [5]; 87.1% in test [6] (setting [9]); 91.9% in test [6] (setting [10]). In test [2], the Her2 level was 97.5% (inactive). For the same molecule, in test [6] (H69AR cells + 2 uM doxorubicin), the differential viability (reversal) was 4.78% (inactive). The inhibition in test [7] is -9.07% (inactive); in test [8], -5.24% (inactive).
Take `O=C(Nc1ccc2c(c1)OCO2)c1cc2ncc(Br)cn2n1`: the viability in test [1] was 101%; in test [3], 101% (inactive); in test [4], 84.8% (inactive); in test [5], 86.8% (inactive); in test [6] (setting [9]), 104%; in test [6] (setting [10]), 86.8%. Also, in test [2], the Her2 level was 104% (inactive). Besides, the differential viability (reversal) in test [6] (H69AR cells + 2 uM doxorubicin) is -17.3% (inactive). Also, the results for the inhibition in test [7] and in test [8] were -4.67% (inactive) and -0.16% (inactive), respectively.
As to `CCCCc1nc(NCCNC(=O)c2ccco2)c(C#N)c2c1CSC(C)(C)C2`, the viability is 84.5% in test [1]; 84.5% (inactive) in test [3]; 78.7% (inactive) in test [4]; 86.7% (inactive) in test [5]; 70.9% in test [6] (setting [9]); 86.7% in test [6] (setting [10]). Moreover, the Her2 level in test [2] is 100% (inactive). For the same molecule, the differential viability (reversal) in test [6] (H69AR cells + 2 uM doxorubicin) is 15.8% (inactive). The inhibition in test [7] was -5.2% (inactive); in test [8], -7.38% (inactive).
Regarding `O=C(O)CN1C(=O)CNC1=O`, the viability is 98% in test [1]; 98% (inactive) in test [3]; 99.2% (inactive) in test [4]; 97.6% (inactive) in test [5]; 95.2% in test [6] (setting [9]); 97.6% in test [6] (setting [10]). For the same molecule, the Her2 level in test [2] is 93.5% (inactive). For the same molecule, the differential viability (reversal) in test [6] (H69AR cells + 2 uM doxorubicin) is 2.41% (inactive). Also, the inhibition in test [7] was -4.86% (inactive); in test [8], 7.21% (inactive).
For the molecule `CC(=O)N1CCC2(CC1)CC(=O)c1cc(OCC(=O)NCc3ccco3)ccc1O2`, the viability in test [1] was 106%; in test [3], 106% (inactive); in test [4], 106% (inactive); in test [5], 83.5% (inactive); in test [6] (setting [9]) it was 87.9%; in test [6] (setting [10]) it was 83.5%. The Her2 level in test [2] was 112% (inactive). Besides, the differential viability (reversal) in test [6] (H69AR cells + 2 uM doxorubicin) is -4.33% (inactive). Moreover, the inhibition in test [7] is 0.92% (inactive); in test [8], -3.17% (inactive).
Take `Cc1cc(-c2ccccc2)c2nncn2n1`: the viability in test [1] was 106%; in test [3], 106% (inactive); in test [4] it was 116% (inactive); in test [5], 89.9% (inactive); in test [6] (setting [9]), 84.1%; in test [6] (setting [10]) it was 89.9%. Further, the Her2 level in test [2] is 96% (inactive). For the same molecule, in test [6] (H69AR cells + 2 uM doxorubicin), the differential viability (reversal) is 5.82% (inactive). Besides, the inhibition was -8.27% (inactive) in test [7] and 2.42% (inactive) in test [8].
In the case of `CCCn1cc(SCC(=O)NCc2ccco2)c2ccccc21`, the viability was 98.5% in test [1]; 98.5% (inactive) in test [3]; 92.3% (inactive) in test [4]; 94% (inactive) in test [5]; 78.6% in test [6] (setting [9]); 94% in test [6] (setting [10]). Besides, the Her2 level in test [2] was 90% (inactive). The differential viability (reversal) in test [6] (H69AR cells + 2 uM doxorubicin) was 15.4% (inactive). Besides, the figures for the inhibition in test [7] and in test [8] were -5.47% (inactive) and 0.48% (inactive), respectively.
